Experimental data published in ChEMBL document CHEMBL1208778, “Synthesis and anti-cancer activity of chalcone linked imidazolones” (2010).
Active and inactive are the calls of the source. No cut-off for these calls is given here.

Legend:
Format in all cases: functional
[1] = Growth inhibition of human RPMI8266 cells
How it was run: (§1)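 Five-dose testing was run within the NCI (Bethesda) in vitro Anticancer Screen Program on a panel of 53 human tumour cell lines from nine cancer types. Growth inhibition is reported as GI50.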

[2] = test system: K562; assay: Growth inhibition of human K562 cells; how it was run: as §1
[3] = test system: A549; assay: Growth inhibition of human A549 cells; how it was run: as §1
[4] = test system: EKVX; assay: Growth inhibition of human EKVX cells; how it was run: as §1
[5] = test system: HOP-62; assay: Growth inhibition of human HOP62 cells; how it was run: as §1
[6] = test system: NCI-H226; assay: Growth inhibition of human NCI-H226 cells; how it was run: as §1
[7] = test system: NCI-H23; assay: Growth inhibition of human NCI-H23 cells; how it was run: as §1
[8] = test system: NCI-H322M; assay: Growth inhibition of human NCI-H322M cells; how it was run: as §1
[9] = test system: NCI-H460; assay: Growth inhibition of human NCI-H460 cells; how it was run: as §1
[10] = test system: NCI-H522; assay: Growth inhibition of human NCI-H522 cells; how it was run: as §1
[11] = test system: COLO 205; assay: Growth inhibition of human COLO205 cells; how it was run: as §1
[12] = test system: HCC 2998; assay: Growth inhibition of human HCC2998 cells; how it was run: as §1
[13] = test system: HCT-116; assay: Growth inhibition of human HCT116 cells; how it was run: as §1
[14] = test system: HCT-15; assay: Growth inhibition of human HCT15 cells; how it was run: as §1
[15] = test system: HT-29; assay: Growth inhibition of human HT-29 cells; how it was run: as §1
[16] = test system: KM12; assay: Growth inhibition of human KM12 cells; how it was run: as §1
[17] = test system: SW-620; assay: Growth inhibition of human SW620 cells
How it was run: (§2)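 Compounds that passed a preliminary screen were tested at five doses in the NCI (Bethesda) in vitro Anticancer Screen Program against a 53-line human tumour panel spanning leukemia, lung, colon, CNS, melanoma, ovarian, renal, prostate and breast. Growth inhibition is reported as GI50.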

[18] = test system: SF-268; assay: Growth inhibition of human SF268 cells; how it was run: as §1
[19] = test system: SF-295; assay: Growth inhibition of human SF295 cells; how it was run: as §1
[20] = test system: SF-539; assay: Growth inhibition of human SF539 cells; how it was run: as §1
[21] = test system: SNB-19; assay: Growth inhibition of human SNB19 cells; how it was run: as §2
[22] = test system: SNB-75; assay: Growth inhibition of human SNB75 cells; how it was run: as §2
[23] = test system: U-251; assay: Growth inhibition of human U251 cells; how it was run: as §2
[24] = test system: A498; assay: Growth inhibition of human A498 cells; how it was run: as §1
[25] = test system: 786-0; assay: Growth inhibition of human 786-0 cells; how it was run: as §1
[26] = test system: ACHN; assay: Growth inhibition of human ACHN cells; how it was run: as §1
[27] = test system: CAKI-1; assay: Growth inhibition of human Caki1 cells; how it was run: as §1
[28] = test system: RXF 393; assay: Growth inhibition of human RXF393 cells; how it was run: as §1
[29] = test system: SN12C; assay: Growth inhibition of human SN12C cells; how it was run: as §2
[30] = test system: TK-10; assay: Growth inhibition of human TK10 cells; how it was run: as §2
[31] = test system: UO-31; assay: Growth inhibition of human UO31 cells; how it was run: as §2
[32] = test system: PC-3; assay: Growth inhibition of human PC3 cells; how it was run: as §1
[33] = test system: OVCAR-3; assay: Growth inhibition of human OVCAR-3 cells; how it was run: as §1
[34] = test system: OVCAR-4; assay: Growth inhibition of human OVCAR4 cells; how it was run: as §1
[35] = test system: OVCAR-5; assay: Growth inhibition of human OVCAR5 cells; how it was run: as §1
[36] = test system: OVCAR-8; assay: Growth inhibition of human OVCAR8 cells; how it was run: as §1
[37] = test system: NCI/ADR-RES; assay: Growth inhibition of human NCI/ADR-RES cells; how it was run: as §1
[38] = test system: SK-OV-3; assay: Growth inhibition of human SKOV3 cells; how it was run: as §2
[39] = test system: MCF7; assay: Growth inhibition of human MCF7 cells; how it was run: as §1
[40] = test system: MDA-MB-231; assay: Growth inhibition of human MDA-MB-231 cells; how it was run: as §1
[41] = test system: Hs-578T; assay: Growth inhibition of human Hs 578T cells; how it was run: as §1
[42] = test system: BT-549; assay: Growth inhibition of human BT549 cells; how it was run: as §1
[43] = test system: T47D; assay: Growth inhibition of human T47D cells; how it was run: as §2
[44] = test system: LOX IMVI; assay: Growth inhibition of human LOXIMVI cells; how it was run: as §1
[45] = test system: Malme-3M; assay: Growth inhibition of human MALME-3M cells; how it was run: as §1
[46] = test system: M14; assay: Growth inhibition of human M14 cells; how it was run: as §1
[47] = test system: MDA-MB-435; assay: Growth inhibition of human MDA-MB-435 cells; how it was run: as §1
[48] = test system: SK-MEL-2; assay: Growth inhibition of human SK-MEL-2 cells; how it was run: as §1
[49] = test system: SK-MEL-28; assay: Growth inhibition of human SK-MEL-28 cells; how it was run: as §1
[50] = test system: SK-MEL-5; assay: Growth inhibition of human SK-MEL-5 cells; how it was run: as §1
[51] = test system: UACC-257; assay: Growth inhibition of human UACC257 cells; how it was run: as §2
[52] = test system: UACC-62; assay: Growth inhibition of human UACC62 cells; how it was run: as §2
[53] = test system: MCF7; assay: Cell cycle arrest in human MCF7 cells assessed as accumulation at G0 phase at 10 uM after 24 hrs by FACS analysis
How it was run: (§3)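 MCF-7 breast carcinoma cells were exposed to 10 µM test compound for 24 h, with DMSO as the vehicle control. Cell-cycle distribution was read by FACS as the percentage of cells in G0, G1, S and G2/M.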

[54] = test system: MCF7; assay: Cell cycle arrest in human MCF7 cells assessed as accumulation at G1 phase at 10 uM after 24 hrs by FACS analysis; how it was run: as §3
[55] = test system: MCF7; assay: Cell cycle arrest in human MCF7 cells assessed as accumulation at S phase at 10 uM after 24 hrs by FACS analysis; how it was run: as §3
[56] = test system: MCF7; assay: Cell cycle arrest in human MCF7 cells assessed as accumulation at G2/M phase at 10 uM after 24 hrs by FACS analysis; how it was run: as §3
[57] = test system: MCF7; assay: Cell cycle arrest in human MCF7 cells assessed as accumulation at G0 phase at 30 uM after 24 hrs by FACS analysis
How it was run: (§4)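 MCF-7 cells were treated at 30 µM for 24 h alongside a DMSO control. Fractions in G0, G1, S and G2/M phases were measured by FACS, and values are means of three experiments.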

[58] = test system: MCF7; assay: Cell cycle arrest in human MCF7 cells assessed as accumulation at G1 phase at 30 uM after 24 hrs by FACS analysis; how it was run: as §4
[59] = test system: MCF7; assay: Cell cycle arrest in human MCF7 cells assessed as accumulation at S phase at 30 uM after 24 hrs by FACS analysis; how it was run: as §4
[60] = test system: MCF7; assay: Cell cycle arrest in human MCF7 cells assessed as accumulation at G2/M phase at 30 uM after 24 hrs by FACS analysis; how it was run: as §4

Work on `COc1cc(/C=C/C(=O)c2cccc(-n3cc(-c4cc(OC)c(OC)c(OC)c4)[nH]c3=O)c2)cc(OC)c1OC` yielded a GI50 [1] of 230 nM, a GI50 [2] of 590 nM and a GI50 [3] of 3030 nM. For the same compound, the GI50 [4] was 9470 nM, the GI50 [5] was 3080 nM and the GI50 [6] was 14400 nM. It also gave a GI50 [7] of 2000 nM, a GI50 [8] of 3610 nM and a GI50 [9] of 1730 nM. The GI50 [10] was 1050 nM, the GI50 [11] was 1520 nM and the GI50 [12] was 1920 nM. For the same compound, the GI50 [13] was 740 nM, the GI50 [14] was 1890 nM and the GI50 [15] was 1700 nM. It also gave a GI50 [16] of 1120 nM, a GI50 [17] of 1030 nM and a GI50 [18] of 2200 nM. The GI50 [19] was 4960 nM, the GI50 [20] was 3120 nM and the GI50 [21] was 4070 nM. The GI50 [22] was 5130 nM, the GI50 [23] was 1230 nM and the GI50 [24] was 20300 nM. For the same compound, the GI50 [25] was 1590 nM, the GI50 [26] was 1740 nM and the GI50 [27] was 2890 nM. It also gave a GI50 [28] of 1620 nM, a GI50 [29] of 2750 nM and a GI50 [30] of 3000 nM. The GI50 [31] was 960 nM, the GI50 [32] was 2630 nM and the GI50 [33] was 1480 nM. For the same compound, the GI50 [34] was 3770 nM, the GI50 [35] was 4380 nM and the GI50 [36] was 2320 nM. It also gave a GI50 [37] of 2100 nM, a GI50 [38] of 5120 nM and a GI50 [39] of 470 nM. For the same compound, the GI50 [40] was 4190 nM, the GI50 [41] was “inactive” and the GI50 [42] was 1520 nM. It also gave a GI50 [43] of 3080 nM, a GI50 [44] of 1230 nM and a GI50 [45] of 1800 nM. For the same compound, the GI50 [46] was 2120 nM, the GI50 [47] was 2110 nM and the GI50 [48] was 3020 nM. The GI50 [49] was 1610 nM, the GI50 [50] was 2760 nM and the GI50 [51] was 2220 nM. For the same compound, the GI50 [52] was 1870 nM, the Activity [53] was 3.63% and the Activity [54] was 47.6%. For the same compound, the Activity [55] was 25.65%, the Activity [56] was 23.12% and the Activity [57] was 39.7%. It also gave an Activity [58] of 42.7%, an Activity [59] of 7.85% and an Activity [60] of 9.75%.
